Results as given in ChEMBL document CHEMBL1275252, “First survey of metallo-beta-lactamases in clinical isolates of Pseudomonas aeruginosa in a German university hospital” (2010).
≈ marks a conversion by molar mass, not a printed value.

Assays:
Type in all cases: functional
Pseudomonas aeruginosa [1] = assay: Antimicrobial activity against Pseudomonas aeruginosa isolate PA462 expressing VIM-2 beta-lactamase
Pseudomonas aeruginosa [2] = assay: Antimicrobial activity against metallo-beta-lactamase-negative Pseudomonas aeruginosa isolate PA509
Pseudomonas aeruginosa [3] = assay: Antimicrobial activity against metallo-beta-lactamase-negative Pseudomonas aeruginosa isolate PA479
Pseudomonas aeruginosa [4] = assay: Antimicrobial activity against Pseudomonas aeruginosa isolate PA399 expressing VIM-2 beta-lactamase
Pseudomonas aeruginosa [5] = assay: Antimicrobial activity against Pseudomonas aeruginosa isolate PA477 expressing VIM-2 beta-lactamase
Pseudomonas aeruginosa [6] = assay: Antimicrobial activity against Pseudomonas aeruginosa isolate PA469 expressing VIM-2 beta-lactamase
Pseudomonas aeruginosa [7] = assay: Antimicrobial activity against Pseudomonas aeruginosa isolate PA465 expressing VIM-2 beta-lactamase
Pseudomonas aeruginosa [8] = assay: Antimicrobial activity against metallo-beta-lactamase-negative Pseudomonas aeruginosa isolate PA494
Pseudomonas aeruginosa [9] = assay: Antimicrobial activity against metallo-beta-lactamase-negative Pseudomonas aeruginosa isolate PA459
Summary of the method: (§1)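 MBL-negative clinical P. aeruginosa isolates with reduced imipenem susceptibility, collected at the study hospital, some from cystic fibrosis patients. Species identity was confirmed by automated Gram-negative identification card. MIC was read in μg/ml.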

Pseudomonas aeruginosa [10] = assay: Antimicrobial activity against metallo-beta-lactamase-negative Pseudomonas aeruginosa isolate PA460
Pseudomonas aeruginosa [11] = assay: Antimicrobial activity against Pseudomonas aeruginosa isolate PA510 expressing VIM-2 beta-lactamase
Pseudomonas aeruginosa [12] = assay: Antimicrobial activity against Pseudomonas aeruginosa isolate PA481 expressing VIM-2 beta-lactamase
Pseudomonas aeruginosa [13] = assay: Antimicrobial activity against metallo-beta-lactamase-negative Pseudomonas aeruginosa isolate PA507; summary of the method: as §1
Pseudomonas aeruginosa [14] = assay: Antimicrobial activity against Pseudomonas aeruginosa isolate PA500 expressing VIM-1 beta-lactamase
Pseudomonas aeruginosa [15] = assay: Antimicrobial activity against metallo-beta-lactamase-negative Pseudomonas aeruginosa isolate PA483
Pseudomonas aeruginosa [16] = assay: Antimicrobial activity against Pseudomonas aeruginosa isolate PA475 expressing VIM-2 beta-lactamase

Compound | MIC (Pseudomonas aeruginosa [1]) [mg/L] | MIC (Pseudomonas aeruginosa [2]) [mg/L] | MIC (Pseudomonas aeruginosa [3]) [mg/L] | MIC (Pseudomonas aeruginosa [4]) [mg/L] | MIC (Pseudomonas aeruginosa [5]) [mg/L] | MIC (Pseudomonas aeruginosa [6]) [mg/L] | MIC (Pseudomonas aeruginosa [7]) [mg/L] | MIC (Pseudomonas aeruginosa [8]) [mg/L] | MIC (Pseudomonas aeruginosa [9]) [mg/L] | MIC (Pseudomonas aeruginosa [10]) [mg/L] | MIC (Pseudomonas aeruginosa [11]) [mg/L] | MIC (Pseudomonas aeruginosa [12]) [mg/L] | MIC (Pseudomonas aeruginosa [13]) [mg/L] | MIC (Pseudomonas aeruginosa [14]) [mg/L] | MIC (Pseudomonas aeruginosa [15]) [mg/L] | MIC (Pseudomonas aeruginosa [16]) [mg/L]
NC[C@H]1O[C@H](O[C@H]2[C@H](O)[C@@H](O[C@H]3O[C@H](CO)[C@@H](O)[C@H](N)[C@H]3O)[C@H](N)C[C@@H]2N)[C@H](N)C[C@@H]1O [TOBRAMYCIN] | ≥ 16 | ≥ 16 | ≥ 16 | ≥ 16 | ≥ 16 | ≥ 16 | ≤ 1 | 1 (≈ 2.14 µM) | 1 (≈ 2.14 µM) | ≥ 16 | ≥ 16 | ≥ 16 | 1 (≈ 2.14 µM) | 8 (≈ 17.1 µM) | 1 (≈ 2.14 µM) | ≥ 16
COLISTIN | 1 | 2 | 1 | 1 | 1 | 1 | 2 | 1 | 1 | 1 | 1 | 1 | 1 | 1 | 1 | 1
GENTAMICIN | > 16 | > 16 | > 16 | > 16 | > 16 | > 16 | > 16 | 8 | 1 | > 16 | > 16 | > 16 | > 16 | > 16 | 1 | > 16
